According to ChEMBL document CHEMBL5036376, “C20-nor-Abietane and Three Abietane Diterpenoids from Plectranthus mutabilis Leaves as P-Glycoprotein Modulators” (ACS Med Chem Lett, 2022):

What was measured:
[1] = Selectivity index, ratio of mean fluorescence intensity for stimulation of P-gp in human multidrug resistant NCI-H460/R cells to mean fluorescence intensity for stimulation of P-gp in human NCI-H460 cells assessed as decrease in Rho123 accumulation at 10 uM for 72 mins; format: functional; conditions: 1.2 h
[2] = target: T1, ATP-dependent translocase ABCB1 (Homo sapiens, UniProt P08183); experiment: Stimulation of P-gp in human multidrug resistant NCI-H460/R cells assessed as fluorescence activity ratio at 10 uM for 72 mins by Rho123 accumulation assay relative to control; conditions: nci-h460, 1.2 h
MRC5 = experiment: Cytotoxicity against human MRC-5 cells assessed as reduction in cell viability measured after 72 hrs by MTT assay; format: cell-based; conditions: MRC5, 72 h
Outline: (§1)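 MTT read-out of metabolic activity (viability) in sensitive NSCLC NCI-H460, its P-gp-overexpressing MDR subline NCI-H460/R and normal embryonic lung fibroblasts MRC-5. Isolated diterpenes were tested at 2, 5, 10, 20 and 50 μM and acetone extract at 2, 5, 10, 20 and 50 μg/mL. IC50 was reported in μM for compounds and μg/mL for extract.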

[3] = Selectivity index, ratio of mean fluorescence intensity for stimulation of P-gp in human multidrug resistant NCI-H460/R cells to mean fluorescence intensity for stimulation of P-gp in human NCI-H460 cells assessed as decrease in Rho123 accumulation at 5 uM for 30 mins; format: functional; conditions: 0.5 h
[4] = target: T1, ATP-dependent translocase ABCB1; experiment: Stimulation of P-gp in human multi drug resistant NCI-H460/R cells assessed as decrease in Rho123 accumulation by measuring mean fluorescence intensity at 10 uM incubated for 30 mins in presence of rhodamine 123by flow cytometry; conditions: nci-h460, 0.5 h
Outline: (§2)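 NCI-H460/R (P-gp-overexpressing NSCLC) cells exposed to the test agent together with Rho123 for 30 min; mean fluorescence intensity (MFI) read. Untreated NCI-H460/R serve as MDR control and parental NCI-H460 as sensitive control. FAR = MFI treated/MFI MDR control; SI = MFI treated × 100/MFI sensitive control; mean ± SE. Tariquidar is the P-gp inhibition positive control.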

[5] = Selectivity index, ratio of mean fluorescence intensity for stimulation of P-gp in human multidrug resistant NCI-H460/R cells to mean fluorescence intensity for stimulation of P-gp in human NCI-H460 cells assessed as decrease in Rho123 accumulation at 5 uM for 72 mins; format: functional; conditions: 1.2 h
[6] = target: T1, ATP-dependent translocase ABCB1; experiment: Stimulation of P-gp in human multidrug resistant NCI-H460/R cells assessed as fluorescence activity ratio at 5 uM for 72 mins by Rho123 accumulation assay relative to control; conditions: nci-h460, 1.2 h
NCI-H460 [7] = experiment: Anticancer activity against human multi-drug resistant NCI-H460/R cells assessed as reduction in cell viability measured after 72 hrs by MTT assay; format: functional, cell-based; conditions: NCI-H460, 72 h; outline: as §1
[8] = target: T1, ATP-dependent translocase ABCB1; experiment: Stimulation of P-gp in human multidrug resistant NCI-H460/R cells assessed as decrease in Rho123 accumulation by measuring mean fluorescence intensity at 10 uM incubated for 72 hrs followed by rhodamine 123 measured after 30 mins by flow cytometry; conditions: nci-h460, 72.5 h
Outline: (§3)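 NCI-H460/R cells treated with the test agent for 72 h, then loaded with Rho123 for 30 min; intracellular mean fluorescence intensity (MFI) measured. References are untreated NCI-H460/R (MDR control) and parental NCI-H460 (sensitive control). FAR = MFI treated/MFI MDR control; SI = MFI treated × 100/MFI sensitive control; mean ± SE. Tariquidar is the P-gp inhibitor comparator.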

[9] = target: T1, ATP-dependent translocase ABCB1; experiment: Stimulation of P-gp in human multi-drug resistant NCI-H460/R cells assessed as decrease in Rho123 accumulation by measuring mean fluorescence intensity at 5 uM incubated for 30 mins in presence of rhodamine 123 by flow cytometry; conditions: nci-h460, 0.5 h; outline: as §2
[10] = Selectivity index, ratio of mean fluorescence intensity for stimulation of P-gp in human multidrug resistant NCI-H460/R cells to mean fluorescence intensity for stimulation of P-gp in human NCI-H460 cells assessed as decrease in Rho123 accumulation at 10 uM for 30 mins; format: functional; conditions: 0.5 h
[11] = target: T1, ATP-dependent translocase ABCB1; experiment: Stimulation of P-gp in human multidrug resistant NCI-H460/R cells assessed as fluorescence activity ratio at 10 uM for 30 mins by Rho123 accumulation assay relative to control; conditions: nci-h460, 0.5 h
[12] = Selectivity index, ratio of IC50 for cytotoxicity against human MRC-5 cells to of IC50 for anticancer activity against human NCI-H460 cells; format: toxicity, cell-based; conditions: for selectivity ratio: MRC-5 cells versus NCI-H460 cells, read-out: Ratio IC50
Outline: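 Selectivity index is the MRC-5 IC50 divided by the NCI-H460 IC50. Both come from MTT viability assays over 2–50 μM (compounds) or 2–50 μg/mL (extract).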

[13] = target: T1, ATP-dependent translocase ABCB1; experiment: Stimulation of P-gp in human multidrug resistant NCI-H460/R cells assessed as decrease in Rho123 accumulation by measuring mean fluorescence intensity at 5 uM incubated for 72 hrs followed by rhodamine 123 measured after 30 mins by flow cytometry; conditions: nci-h460, 72.5 h; outline: as §3
[14] = target: T1, ATP-dependent translocase ABCB1; experiment: Stimulation of P-gp in human multidrug resistant NCI-H460/R cells assessed as fluorescence activity ratio at 5 uM for 30 mins by Rho123 accumulation assay relative to control; conditions: nci-h460, 0.5 h
NCI-H460 [15] = experiment: Anticancer activity against human NCI-H460 cells assessed as reduction in cell viability measured after 72 hrs by MTT assay; format: functional, cell-based; conditions: NCI-H460, 72 h; outline: as §1
[16] = Selectivity index, ratio of mean fluorescence intensity for stimulation of P-gp in human multidrug resistant NCI-H460/R cells to mean fluorescence intensity for stimulation of P-gp in human NCI-H460 cells assessed as decrease in Rho123 accumulation at 50 uM for 30 mins; format: functional; conditions: 0.5 h
Outline: (§4)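 Rho123 and test agent given together to NCI-H460/R cells for 30 min, then mean fluorescence intensity (MFI) read. FAR = MFI of treated MDR cells / MFI of untreated MDR cells. SI = (MFI of treated MDR cells × 100) / MFI of untreated sensitive NCI-H460 cells. Tariquidar was the P-gp inhibition control. Mean ± SE.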

[17] = target: T1, ATP-dependent translocase ABCB1; experiment: Stimulation of P-gp in human multi-drug resistant NCI-H460/R cells assessed as decrease in Rho123 accumulation by measuring mean fluorescence intensity at 50 uM incubated for 30 mins in presence of rhodamine 123 by flow cytometry; conditions: nci-h460, 0.5 h; outline: as §2
[18] = Selectivity index, ratio of mean fluorescence intensity for stimulation of P-gp in human multidrug resistant NCI-H460/R cells to mean fluorescence intensity for stimulation of P-gp in human NCI-H460 cells assessed as decrease in Rho123 accumulation at 0.05 uM for […]; format: functional
[19] = target: T1, ATP-dependent translocase ABCB1; experiment: Stimulation of P-gp in human multidrug resistant NCI-H460/R cells assessed as fluorescence activity ratio at 0.05 uM […] by Rho123 accumulation assay relative to control; conditions: nci-h460, 1.2 h
[20] = target: T1, ATP-dependent translocase ABCB1; experiment: Stimulation of P-gp in human multidrug resistant NCI-H460/R cells assessed as decrease in Rho123 accumulation by measuring mean fluorescence intensity at 0.05 uM incubated for 72 hour followed by rhodamine 123 measured after 30 mins by flow cytometry; conditions: nci-h460, 72 h; outline: as §3
[21] = target: T1, ATP-dependent translocase ABCB1; experiment: Stimulation of P-gp in human multidrug resistant NCI-H460/R cells assessed as fluorescence activity ratio at 50 uM for 30 mins by Rho123 accumulation assay relative to control; conditions: nci-h460, 0.5 h; outline: as §4

T1 sequence (P08183 whole entry): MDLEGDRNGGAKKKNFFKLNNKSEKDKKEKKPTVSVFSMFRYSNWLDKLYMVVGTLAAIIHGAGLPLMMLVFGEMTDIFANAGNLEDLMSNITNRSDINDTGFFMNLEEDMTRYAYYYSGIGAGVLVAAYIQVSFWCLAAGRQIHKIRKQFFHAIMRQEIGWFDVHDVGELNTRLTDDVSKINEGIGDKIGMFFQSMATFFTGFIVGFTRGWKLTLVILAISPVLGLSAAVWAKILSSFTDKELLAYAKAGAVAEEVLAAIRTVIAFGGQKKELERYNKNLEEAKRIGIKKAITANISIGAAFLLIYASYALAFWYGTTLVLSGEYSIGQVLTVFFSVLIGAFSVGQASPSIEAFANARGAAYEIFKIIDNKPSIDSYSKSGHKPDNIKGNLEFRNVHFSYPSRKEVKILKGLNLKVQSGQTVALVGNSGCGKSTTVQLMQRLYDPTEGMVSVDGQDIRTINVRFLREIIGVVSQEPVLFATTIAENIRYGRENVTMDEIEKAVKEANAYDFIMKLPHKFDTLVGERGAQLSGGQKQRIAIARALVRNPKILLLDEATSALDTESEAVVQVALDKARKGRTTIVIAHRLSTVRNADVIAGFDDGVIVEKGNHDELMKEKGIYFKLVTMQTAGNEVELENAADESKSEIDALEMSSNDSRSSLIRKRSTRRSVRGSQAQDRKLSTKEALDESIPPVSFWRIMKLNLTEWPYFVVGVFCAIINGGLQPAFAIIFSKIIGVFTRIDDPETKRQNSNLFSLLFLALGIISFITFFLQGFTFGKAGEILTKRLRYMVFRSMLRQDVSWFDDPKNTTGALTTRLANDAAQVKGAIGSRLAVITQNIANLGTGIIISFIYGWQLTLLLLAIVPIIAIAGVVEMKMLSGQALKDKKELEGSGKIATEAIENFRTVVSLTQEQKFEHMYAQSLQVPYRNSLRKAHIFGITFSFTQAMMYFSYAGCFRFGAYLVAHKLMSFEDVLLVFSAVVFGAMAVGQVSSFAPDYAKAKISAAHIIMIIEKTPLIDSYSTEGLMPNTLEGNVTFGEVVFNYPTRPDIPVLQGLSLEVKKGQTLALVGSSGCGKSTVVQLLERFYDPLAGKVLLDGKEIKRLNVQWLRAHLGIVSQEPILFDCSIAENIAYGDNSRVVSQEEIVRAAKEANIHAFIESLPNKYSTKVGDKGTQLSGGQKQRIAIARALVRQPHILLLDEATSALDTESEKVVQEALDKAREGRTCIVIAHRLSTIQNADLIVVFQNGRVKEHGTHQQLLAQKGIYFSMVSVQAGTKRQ

Row | Structure (SMILES) | Selectivity Index [1] | Ratio [2] | IC50 (MRC5) [µM] | Selectivity Index [3] | Flu intensity [4] | Selectivity Index [5] | Ratio [6] | IC50 (NCI-H460 [7]) [µM] | Flu intensity [8] | Flu intensity [9] | Selectivity Index [10] | Ratio [11] | Flu intensity [13] | Ratio [14] | IC50 (NCI-H460 [15]) [µM] | selectivity ratio [12] | also measured
1 | CC(C)c1cc2c(c(O)c1O)[C@@]1(O)CCCC(C)(C)[C@@H]1C(=O)C2=O | 10.26 | 0.31 | > 50 | 27.68 | 573 | 10.72 | 0.33 | > 50 | 254.5 | 595.3 | 26.64 | 1.12 | 265.9 | 1.16 | > 50 |  | Ratio IC50 [12]: Not Active
2 | CC(C)C1=C(O)C(=O)[C@@]23O[C@@]2(C(=O)C(O)=C2C(C)(C)CCC[C@@]23C)C1=O | 11.16 | 0.34 | 40.2 | 33.08 | 666.1 | 11.68 | 0.36 | 17.3 | 276.6 | 711.6 | 30.97 | 1.3 | 289.7 | 1.39 | 20.2 | 2 | 
3 | CC(C)c1c(O)c(O)c2c(c1O)C(=O)C(O)=C1C(C)(C)CCC[C@@]12C | 4.43 | 0.14 | 35.5 | 58.52 | 253 | 7 | 0.21 | 14.5 | 109.7 | 1258.8 | 11.76 | 0.49 | 173.5 | 2.45 | 14.1 | 2.5 | 
4 | CC(C)C1=C(O)C(=O)C2=C(C(=O)C(O)=C3C(C)(C)CCC[C@]23C)C1=O | 9.76 | 0.3 | 44.1 | 31.13 | 991.3 | 11.18 | 0.34 | 20.4 | 242 | 669.6 | 46.09 | 1.93 | 277.3 | 1.3 | 23 | 2 | 
5 | CC(=O)O[C@H]1C(=O)[C@@]2(C)[C@H]([C@H](OC(=O)c3ccccc3)[C@]3(O)C[C@H](OC(=O)[C@H](O)[C@@H](NC(=O)c4ccccc4)c4ccccc4)C(C)=C1C3(C)C)[C@]1(OC(C)=O)CO[C@@H]1C[C@@H]2O [PACLITAXEL] |  |  | 0.523 |  |  |  |  | 0.117 |  |  |  |  |  |  | 0.0006 | 872 | 
6 | COc1cc2c(cc1OC)CN(CCc1ccc(NC(=O)c3cc(OC)c(OC)cc3NC(=O)c3cnc4ccccc4c3)cc1)CC2 [TARIQUIDAR] |  |  |  |  |  |  |  |  |  |  |  |  |  |  |  |  | Selectivity Index [16]: 121.16; Flu intensity [17]: 3004; Selectivity Index [18]: 121.16; Ratio [19]: 3.7; Flu intensity [20]: 3004; Ratio [21]: 3.7
7 | COc1cccc2c1C(=O)c1c(O)c3c(c(O)c1C2=O)C[C@@](O)(C(=O)CO)C[C@@H]3O[C@H]1C[C@H](N)[C@H](O)[C@H](C)O1 [DOXORUBICIN] |  |  |  |  |  |  |  | 1.62 |  |  |  |  |  |  |  |  | 
